Test results from ChEMBL document CHEMBL1148234, “Tricyclic pyridones as functionally selective human GABAA alpha 2/3 receptor-ion channel ligands” (Bioorg Med Chem Lett, 2004).

Columns and labels:
[1] = target: T1, GABA-A receptor; alpha-1/beta-3/gamma-2 (Homo sapiens, UniProt P14867+P18507+P28472); experiment: Binding affinity at human recombinant gamma-aminobutyric-acid A receptor alpha-1-beta-3-gamma-2 expressed in L(tk) cells by [3H]Ro-151788 displacement.; assay type: cell-based
T1 sequence (P14867 whole entry): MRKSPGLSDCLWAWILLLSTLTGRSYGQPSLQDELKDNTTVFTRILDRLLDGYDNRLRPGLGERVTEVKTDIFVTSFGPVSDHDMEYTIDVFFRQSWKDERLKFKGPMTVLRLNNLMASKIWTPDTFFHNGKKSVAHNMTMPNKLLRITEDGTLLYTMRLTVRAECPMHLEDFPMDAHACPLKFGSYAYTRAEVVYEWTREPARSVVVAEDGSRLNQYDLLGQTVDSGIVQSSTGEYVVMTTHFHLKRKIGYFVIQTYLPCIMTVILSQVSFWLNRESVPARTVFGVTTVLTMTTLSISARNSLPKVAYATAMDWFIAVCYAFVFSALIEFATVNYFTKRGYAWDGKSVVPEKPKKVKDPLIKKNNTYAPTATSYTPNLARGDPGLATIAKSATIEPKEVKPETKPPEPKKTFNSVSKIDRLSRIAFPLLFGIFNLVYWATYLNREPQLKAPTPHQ
T1 sequence (P18507 whole entry): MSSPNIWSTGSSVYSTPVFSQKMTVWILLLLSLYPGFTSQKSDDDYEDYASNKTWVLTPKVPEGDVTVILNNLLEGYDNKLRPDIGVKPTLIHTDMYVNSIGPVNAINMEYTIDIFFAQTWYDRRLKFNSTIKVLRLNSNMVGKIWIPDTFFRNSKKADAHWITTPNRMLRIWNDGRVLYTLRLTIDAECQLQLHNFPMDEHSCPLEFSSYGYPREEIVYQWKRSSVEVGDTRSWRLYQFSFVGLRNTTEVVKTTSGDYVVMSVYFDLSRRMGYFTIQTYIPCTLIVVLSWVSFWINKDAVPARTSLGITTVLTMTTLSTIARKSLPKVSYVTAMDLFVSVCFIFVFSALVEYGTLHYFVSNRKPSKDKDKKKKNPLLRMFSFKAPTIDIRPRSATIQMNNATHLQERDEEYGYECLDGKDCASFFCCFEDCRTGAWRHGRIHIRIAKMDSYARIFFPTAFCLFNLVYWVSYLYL
T1 sequence (P28472 whole entry): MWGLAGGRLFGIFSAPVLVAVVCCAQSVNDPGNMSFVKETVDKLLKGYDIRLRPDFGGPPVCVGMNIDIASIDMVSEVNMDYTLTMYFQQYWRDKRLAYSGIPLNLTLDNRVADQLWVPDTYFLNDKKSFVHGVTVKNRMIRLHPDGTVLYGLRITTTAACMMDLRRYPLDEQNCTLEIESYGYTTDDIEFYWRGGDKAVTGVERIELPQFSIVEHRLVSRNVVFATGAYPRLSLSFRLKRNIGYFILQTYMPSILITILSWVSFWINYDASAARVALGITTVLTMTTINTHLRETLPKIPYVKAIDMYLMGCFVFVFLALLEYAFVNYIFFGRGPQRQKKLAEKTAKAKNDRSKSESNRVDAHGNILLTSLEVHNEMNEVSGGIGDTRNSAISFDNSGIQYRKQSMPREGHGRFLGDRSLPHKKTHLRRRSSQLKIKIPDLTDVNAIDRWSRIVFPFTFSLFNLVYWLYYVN
How it was run: (§1)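 Human recombinant GABAA receptors (α1 or α3 with β3γ2) stably expressed in L(tk⁻) cells; affinity measured as displacement of [³H]Ro15-1788. Values are mean±SD of 2–10 separate determinations.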

[2] = target: T2, Gamma-aminobutyric acid receptor subunit alpha-3 (Homo sapiens) (UniProt P34903); experiment: Efficacy at Gamma-aminobutyric acid A receptor, alpha 3-ion channel relative to chlorodiazepoxide.
T2 sequence (whole entry): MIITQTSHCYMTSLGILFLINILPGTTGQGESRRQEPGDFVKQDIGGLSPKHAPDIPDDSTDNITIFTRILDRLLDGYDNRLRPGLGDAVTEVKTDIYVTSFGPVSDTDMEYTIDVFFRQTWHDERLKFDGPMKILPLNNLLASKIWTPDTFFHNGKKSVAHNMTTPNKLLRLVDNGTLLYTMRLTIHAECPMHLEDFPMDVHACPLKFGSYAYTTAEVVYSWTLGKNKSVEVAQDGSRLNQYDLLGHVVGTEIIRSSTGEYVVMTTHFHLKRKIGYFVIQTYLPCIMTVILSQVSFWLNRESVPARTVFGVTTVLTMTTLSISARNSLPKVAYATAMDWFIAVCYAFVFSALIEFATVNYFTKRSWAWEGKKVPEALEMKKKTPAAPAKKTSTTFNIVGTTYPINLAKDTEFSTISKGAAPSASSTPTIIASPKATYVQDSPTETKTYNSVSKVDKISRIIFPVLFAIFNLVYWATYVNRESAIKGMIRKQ
How it was run: (§2)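 Human recombinant GABAA receptors, α1 or α3 with β3γ2, stably expressed in L(tk⁻) cells. Chloride ion flux modulated by test compound at approximately 1000×Ki, in the presence of GABA at an EC20-equivalent concentration. Efficacy expressed relative to full agonist chlordiazepoxide (=1.0), from at least seven independent experiments; some compounds measured instead by whole-cell patch-clamp current at GABA EC20.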

[3] = target: T3, GABA-A receptor; alpha-3/beta-3/gamma-2 (Homo sapiens, UniProt P18507+P28472+P34903); experiment: Binding affinity at human recombinant gamma-aminobutyric-acid A receptor alpha-3-beta-3-gamma-2 expressed in L(tk) cells by [3H]Ro-151788 displacement.; assay type: cell-based; how it was run: as §1
T3 sequence (P18507 whole entry): T1 sequence (P18507 whole entry)
T3 sequence (P28472 whole entry): T1 sequence (P28472 whole entry)
T3 sequence (P34903 whole entry): T2 sequence (whole entry)

[4] = target: T4, Gamma-aminobutyric acid receptor subunit alpha-1 (Homo sapiens) (UniProt P14867); experiment: Efficacy at gamma-aminobutyric acid A receptor, alpha 1-ion channel relative to chlorodiazepoxide.; how it was run: as §2
T4 sequence (whole entry): T1 sequence (P14867 whole entry)

[5] = Oral bioavailability in dog; assay type: ADME, organism-based, Canis lupus familiaris; conditions: in vivo
[6] = Oral bioavailability in rat; assay type: ADME, organism-based; conditions: in vivo
[7] = target: Gamma-aminobutyric acid receptor subunit alpha-4 (Homo sapiens, UniProt P48169); experiment: Displacement of [3H]Ro-151788 from human GABA-A receptor alpha4 subunit expressed in L(tk) cells; assay type: cell-based
[8] = target: Gamma-aminobutyric acid receptor subunit alpha-6 (Homo sapiens, UniProt Q16445); experiment: Displacement of [3H]Ro-151788 from human GABA-A receptor alpha6 subunit expressed in L(tk) cells; assay type: cell-based
[9] = target: T5, Gamma-aminobutyric acid receptor subunit alpha-5 (Homo sapiens, UniProt P31644); experiment: Displacement of [3H]-Ro-15-1788 from human GABA-A receptor alpha5 subunit expressed in L(tk) cells; assay type: cell-based
T5 sequence (P31644 whole entry): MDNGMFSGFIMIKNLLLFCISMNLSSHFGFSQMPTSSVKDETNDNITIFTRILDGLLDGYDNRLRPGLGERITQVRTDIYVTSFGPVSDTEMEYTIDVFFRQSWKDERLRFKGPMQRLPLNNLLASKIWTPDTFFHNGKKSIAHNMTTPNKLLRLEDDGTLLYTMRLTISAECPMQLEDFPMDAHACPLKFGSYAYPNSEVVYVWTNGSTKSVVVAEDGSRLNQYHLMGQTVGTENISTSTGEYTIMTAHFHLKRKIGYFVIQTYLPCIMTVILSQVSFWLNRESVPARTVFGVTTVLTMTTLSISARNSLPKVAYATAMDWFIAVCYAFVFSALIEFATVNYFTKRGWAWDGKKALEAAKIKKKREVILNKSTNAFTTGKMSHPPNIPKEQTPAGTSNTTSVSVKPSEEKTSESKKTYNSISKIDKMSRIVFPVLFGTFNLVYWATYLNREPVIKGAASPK

[10] = target: T1, GABA-A receptor; alpha-1/beta-3/gamma-2; experiment: Displacement of [3H]Ro-151788 from human GABA-A receptor alpha-1-beta-3-gamma-2 subunits expressed in L(tk) cells; assay type: cell-based; how it was run: as §1
[11] = target: T6, Gamma-aminobutyric acid receptor subunit alpha-2 (Homo sapiens, UniProt P47869); experiment: Displacement of [3H]Ro-151788 from human GABA-A receptor alpha2 subunit expressed in L(tk) cells; assay type: cell-based
T6 sequence (P47869 whole entry): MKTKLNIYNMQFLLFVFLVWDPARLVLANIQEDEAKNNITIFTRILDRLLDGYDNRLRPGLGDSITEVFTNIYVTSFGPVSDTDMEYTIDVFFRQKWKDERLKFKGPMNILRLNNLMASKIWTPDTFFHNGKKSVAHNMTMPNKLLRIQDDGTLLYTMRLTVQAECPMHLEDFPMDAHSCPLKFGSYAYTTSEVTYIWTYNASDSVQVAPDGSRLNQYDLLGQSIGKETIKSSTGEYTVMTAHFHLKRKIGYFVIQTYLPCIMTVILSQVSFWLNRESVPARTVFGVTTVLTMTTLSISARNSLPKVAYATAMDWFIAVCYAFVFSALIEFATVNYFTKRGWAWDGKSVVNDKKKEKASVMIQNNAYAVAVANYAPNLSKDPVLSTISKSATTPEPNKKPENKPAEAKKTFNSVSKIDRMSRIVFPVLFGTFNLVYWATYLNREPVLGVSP

Gamma-aminobutyric acid receptor subunit alpha-4, sequence (P48169 whole entry): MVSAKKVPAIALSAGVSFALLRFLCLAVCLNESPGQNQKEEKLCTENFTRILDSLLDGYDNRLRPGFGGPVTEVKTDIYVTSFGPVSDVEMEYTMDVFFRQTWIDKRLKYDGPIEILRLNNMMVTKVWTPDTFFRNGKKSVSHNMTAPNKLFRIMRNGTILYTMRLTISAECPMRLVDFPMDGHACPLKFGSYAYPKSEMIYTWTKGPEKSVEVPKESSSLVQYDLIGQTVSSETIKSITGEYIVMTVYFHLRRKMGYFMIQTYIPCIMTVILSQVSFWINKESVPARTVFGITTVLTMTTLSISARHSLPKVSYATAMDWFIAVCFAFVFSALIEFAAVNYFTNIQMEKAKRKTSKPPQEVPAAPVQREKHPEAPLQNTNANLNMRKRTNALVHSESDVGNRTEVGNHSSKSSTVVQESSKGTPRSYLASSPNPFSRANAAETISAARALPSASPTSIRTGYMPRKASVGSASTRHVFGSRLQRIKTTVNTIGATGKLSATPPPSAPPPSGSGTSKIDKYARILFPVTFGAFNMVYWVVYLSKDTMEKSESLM
Gamma-aminobutyric acid receptor subunit alpha-6, sequence (Q16445 whole entry): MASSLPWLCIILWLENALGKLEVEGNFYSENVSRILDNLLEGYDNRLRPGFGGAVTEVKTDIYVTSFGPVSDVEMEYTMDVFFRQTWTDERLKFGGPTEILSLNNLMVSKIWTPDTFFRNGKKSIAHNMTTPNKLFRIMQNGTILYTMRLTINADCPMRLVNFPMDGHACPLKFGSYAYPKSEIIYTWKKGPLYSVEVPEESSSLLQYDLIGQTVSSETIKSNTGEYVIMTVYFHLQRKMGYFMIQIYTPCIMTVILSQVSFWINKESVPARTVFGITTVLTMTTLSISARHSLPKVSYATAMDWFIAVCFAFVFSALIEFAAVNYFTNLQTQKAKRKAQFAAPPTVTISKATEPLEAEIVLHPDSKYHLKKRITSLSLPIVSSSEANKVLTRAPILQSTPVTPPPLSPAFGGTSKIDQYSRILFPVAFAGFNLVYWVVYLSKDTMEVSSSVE

Row | SMILES | Ki [1] | Efficacy [2] | Ki [3] | Efficacy [4] | bioavailability [5] | bioavailability [6] | Ki [7] | Ki [8] | Ki [9] | Ki [10] | Ki [11]
1 | Cc1csc(-c2cc(-c3ccncn3)c3n(c2=O)CCCc2ccncc2-3)n1 | 12.2 nM | 0.32 | 8.5 nM | 0.03 | – | – | – | – | – | – | –
2 | Cc1csc(-c2cc(-c3ccnnc3)c3n(c2=O)CCCc2ccncc2-3)n1 | 8.3 nM | 0.2 | 5 nM | -0.41 | – | – | – | – | – | – | –
3 | Cc1csc(-c2cc(-c3cccn3C)c3n(c2=O)CCCc2ccncc2-3)n1 | 4 nM | 0.46 | 3 nM | 0 | – | – | – | – | – | – | –
4 | Cc1csc(-c2cc(-c3cccnc3)c3n(c2=O)CCCc2ccncc2-3)n1 | 5.3 nM | -0.02 | 2.4 nM | -0.16 | – | – | – | – | – | – | –
5 | Cc1csc(-c2cc(-c3ccccc3F)c3n(c2=O)CCCc2ccncc2-3)n1 | 5 nM | 0.48 | 3 nM | 0.56 | – | – | – | – | – | – | –
6 | Cc1csc(-c2cc(-c3ccc(C(C)(C)C)cc3)c3n(c2=O)CCCc2ccncc2-3)n1 | > 33 nM | – | > 33 nM | – | – | – | – | – | – | – | –
7 | Cc1csc(-c2cc(-c3ccncc3)c3n(c2=O)CCCc2ccncc2-3)n1 | 1.3 nM | 0.45 | 0.5 nM | 0 | 20% | 28% | 27.9 nM | 65.9 nM | > 33.3 nM | – | –
8 | Cc1csc(-c2cc(-c3cccnn3)c3n(c2=O)CCCc2ccncc2-3)n1 | 26.1 nM | -0.44 | 17.3 nM | -0.33 | – | – | – | – | – | – | –
9 | Cc1csc(-c2cc(-c3ccc(Cl)cc3)c3n(c2=O)CCCc2ccncc2-3)n1 | – | 0.26 | 0.4 nM | 0.17 | – | – | – | – | – | 0.2 nM | –
10 | Cc1csc(-c2cc(-c3ccoc3)c3n(c2=O)CCCc2ccncc2-3)n1 | 3.9 nM | 0.05 | 4.4 nM | 0.04 | – | – | – | – | – | – | –
11 | Cc1csc(-c2cc(-c3ccn(C)n3)c3n(c2=O)CCCc2ccncc2-3)n1 | 10 nM | 0.47 | 20 nM | 0.29 | – | – | – | – | – | – | –
12 | Cc1csc(-c2cc(-c3ccccc3C)c3n(c2=O)CCCc2ccncc2-3)n1 | 1.5 nM | 0.36 | 1.2 nM | 0.08 | – | – | – | – | – | – | –
13 | Cc1csc(-c2cc(-c3ccccc3)c3n(c2=O)CCCc2ccncc2-3)n1 | 0.7 nM | 0.32 | 0.4 nM | 0.1 | – | – | – | – | – | – | 0.3 nM
14 | Cc1csc(-c2cc(-c3ccc[nH]3)c3n(c2=O)CCCc2ccncc2-3)n1 | 7.8 nM | 0.41 | 4.2 nM | -0.21 | – | – | – | – | – | – | –
15 | Cc1csc(-c2cc(-c3cncnc3)c3n(c2=O)CCCc2ccncc2-3)n1 | 21.1 nM | 0.16 | 9 nM | -0.03 | – | – | – | – | – | – | –
16 | Cc1csc(-c2cc(-c3ccc(C#N)cc3)c3n(c2=O)CCCc2ccncc2-3)n1 | 5.4 nM | 0.39 | 3.1 nM | -0.04 | – | – | – | – | – | – | –
17 | Cc1csc(-c2cc(-c3nccn3C)c3n(c2=O)CCCc2ccncc2-3)n1 | – | -0.01 | 16.8 nM | -0.33 | – | – | – | – | – | 14.3 nM | –
18 | Cc1csc(-c2cc(-c3ccc4ccccc4c3)c3n(c2=O)CCCc2ccncc2-3)n1 | > 33 nM | – | > 33 nM | – | – | – | – | – | – | – | –
19 | Cc1csc(-c2cc(-c3c(C)noc3C)c3n(c2=O)CCCc2ccncc2-3)n1 | 4.6 nM | 0.41 | 3.1 nM | -0.11 | – | – | – | – | – | – | –
